For test [1], the system named is MCF7. The experiment in a line: Down regulation of ER alpha expression in human MCF7 cells at 4 uM after 24 hrs by luciferase reporter gene assay. The test is classed as functional, cell-based. In outline:
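MCF-7 cells first transfected with ERα construct for 48 h, then compound exposure at 4 µM for 24 h; luciferase-based read-out; etoposide and doxorubicin run as standards.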
In general terms: A reporter such as luciferase makes a cellular process visible.

Test [2] has as its system MCF7. The experiment in a line: Cell cycle arrest in human MCF7 cells assessed as accumulation at G1 phase at 4 uM after 48 hrs (reference value: 63%). The test is classed as functional. In outline: (§1)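 MCF-7 breast cancer cells exposed 48 h to 4, 8, 16 or 32 µM; doxorubicin as positive control. Cell cycle phase distribution (G0, G1, S, G2/M) read as percentage of cells; G0 fraction taken as apoptotic cells.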

The test system of test [3] is MCF7. The experiment in a line: Cell cycle arrest in human MCF7 cells assessed as accumulation at G2/M phase at 4 uM after 48 hrs (reference value: 25%). The test is classed as functional. In outline:
as §1

The test system of test [4] is SiHa. The experiment in a line: Cytotoxicity against human SiHa cells assessed as cell viability after 24 to 48 hrs by MTT assay. The test is classed as functional. In outline:
(§2)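 MTT viability assay in SiHa, HeLa (cervical), MCF-7 (breast) and IMR-32 (neuroblastoma) cells, treated with conjugates over 0.25 to 8 µM for 48 h.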
(In general: Formazan colour is commonly taken as a measure of viable cells.)

For test [5], the system named is MCF7. The experiment in a line: Cell cycle arrest in human MCF7 cells assessed as accumulation at G1 phase at 8 uM after 48 hrs (reference value: 63%). The test is classed as functional. In outline: as §1
The subject of test [6] is MCF7. The experiment in a line: Cell cycle arrest in human MCF7 cells assessed as accumulation at G2/M phase at 32 uM after 48 hrs (reference value: 25%). The test is classed as functional. In outline: as §1
Test [7] deals with MCF7. Description: Cell cycle arrest in human MCF7 cells assessed as accumulation at G1 phase at 32 uM after 48 hrs (reference value: 63%). The test is classed as functional. In outline: as §1
Test [8] deals with MCF7. The experiment in a line: Cell cycle arrest in human MCF7 cells assessed as accumulation at S phase at 8 uM after 48 hrs (reference value: 9%). The test is classed as functional. In outline:
as §1

In test [9] the test system is MCF7. Description: Cytotoxicity against human MCF7 cells assessed as cell viability after 24 to 48 hrs by MTT assay. The test is classed as functional. In outline: as §2
In test [10] the test system is MCF7. The experiment in a line: Cell cycle arrest in human MCF7 cells assessed as accumulation at G0 phase at 4 uM after 48 hrs (reference value: 3%). The test is classed as functional. In outline:
as §1

For test [11], the system named is MCF7. The experiment in a line: Cell cycle arrest in human MCF7 cells assessed as accumulation at S phase at 4 uM after 48 hrs (reference value: 9%). The test is classed as functional. In outline: as §1
The test system of test [12] is HeLa. Description: Cytotoxicity against human HeLa cells assessed as cell viability after 24 to 48 hrs by MTT assay. The test is classed as functional. In outline: as §2
Test [13] concerns MCF7. Description: Cell cycle arrest in human MCF7 cells assessed as accumulation at G1 phase at 16 uM after 48 hrs (reference value: 63%). The test is classed as functional. In outline:
as §1

The subject of test [14] is MCF7. The experiment in a line: Cell cycle arrest in human MCF7 cells assessed as accumulation at S phase at 32 uM after 48 hrs (reference value: 9%). The test is classed as functional. In outline: as §1
The subject of test [15] is MCF7. Description: Cell cycle arrest in human MCF7 cells assessed as accumulation at G2/M phase at 16 uM after 48 hrs (reference value: 25%). The test is classed as functional. In outline:
as §1

The subject of test [16] is MCF7. The experiment in a line: Down regulation of survivin expression in human MCF7 cells at 1 uM after 24 hrs by Western blot analysis. The test is classed as functional, cell-based. (In general: Immunoblotting shows a protein as a band on a membrane.)
The test system of test [17] is MCF7. Description: Cell cycle arrest in human MCF7 cells assessed as accumulation at G0 phase at 32 uM after 48 hrs (reference value: 3%). The test is classed as functional. In outline: as §1
Test [18] has as its system MCF7. The experiment in a line: Down regulation of cyclin D expression in human MCF7 cells at 1 uM after 24 hrs by Western blot analysis. The test is classed as functional, cell-based.
For test [19], the system named is MCF7. Description: Down regulation of Bcl-2 expression in human MCF7 cells at 1 uM after 24 hrs by Western blot analysis. The test is classed as functional, cell-based.
Test [20] is described as follows: Cytotoxicity against human IMR32 cells assessed as cell viability after 24 to 48 hrs by MTT assay. The test is classed as functional, IMR-32. In outline: as §2
Test [21] deals with MCF7. The experiment in a line: Cell cycle arrest in human MCF7 cells assessed as accumulation at S phase at 16 uM after 48 hrs (reference value: 9%). The test is classed as functional. In outline:
as §1

Test [22] has as its system MCF7. Description: Cell cycle arrest in human MCF7 cells assessed as accumulation at G2/M phase at 8 uM after 48 hrs (reference value: 25%). The test is classed as functional. In outline:
as §1

For test [23], the system named is MCF7. The experiment in a line: Cell cycle arrest in human MCF7 cells assessed as accumulation at G0 phase at 8 uM after 48 hrs (reference value: 3%). The test is classed as functional. In outline: as §1
The subject of test [24] is MCF7. The experiment in a line: Cell cycle arrest in human MCF7 cells assessed as accumulation at G0 phase at 16 uM after 48 hrs (reference value: 3%). The test is classed as functional. In outline: as §1

Activity calls are given as the source filed them. The rule behind the calls is not given here.

`O=C(c1cc(-c2ccc(F)cc2)n2nc(-c3ccccc3)cc2n1)N1CCN(C(=O)c2cccnc2Nc2ccccc2)CC1`: the result in test [1], in test [16], in test [18] and in test [19] was Active. Further, the Activity amounted to 52% in [2]; 38% in test [3]; 2.65 µM in [4]; 54% in test [5]; 39% in [6]; 44% in test [7]. Further, the Activity was 10% in test [8]; 1.79 µM in test [9]; 1% in test [10]; 8% in [11]; 2.29 µM in [12]; 58% in test [13]. Moreover, the Activity in test [14] was 9%; in test [15], 28%; in test [17], 9%; in test [20], 4.65 µM; in test [21] it was 8%; in [22], 33%. The figures for the Activity in test [23] and in [24] were 2% and 5%, respectively.

Take `COc1ccc(-c2cc(C(=O)N3CCN(C(=O)c4cccnc4Nc4ccccc4)CC3)nc3cc(-c4ccccc4)nn23)cc1`: the outcome in test [1], in test [16], in test [18] and in test [19] was Active. Besides, the Activity in test [2] stood at 52%; in test [3], 37%; in test [4] it was 3.33 µM; in test [5] it was 57%; in [6], 39%; in test [7], 38%. For the same compound, the Activity in test [8] is 9%; in test [9] it was 2.16 µM; in test [10], 1%; in test [11], 9%; in [12], 2.43 µM; in test [13], 64%. In addition, the Activity in test [14] was 10%; in test [15], 25%; in [17], 13%; in test [20] it was 4.75 µM; in test [21], 7%; in [22], 32%. For the same compound, the Activity in test [23] is given as 2%; in test [24], 4%.

The record behind these values is ChEMBL document CHEMBL3784968, “Synthesis and mechanistic aspects of 2-anilinonicotinyl-pyrazolo[1,5-a]pyrimidine conjugates that regulate cell proliferation in MCF-7 cells via estrogen signaling” (2016).
